How the values were obtained:
[1] = molecular target: T1, human histidine triad nucleotide binding protein 1 (hHint1) (Homo sapiens, UniProt P49773); experiment: stopped-flow fluorescence, burst; type: biochemical; conditions: 20 mM HEPES, 1 mM MgCl2, pH 7.2, 25 °C; pre-steady state
Summary of the method: (§1)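 Recombinant WT human Hint1 (E. coli BB2, AMP-agarose, desalted) was loaded at 5 μM in one syringe, with substrate in 20 mM HEPES, 1 mM MgCl2, pH 7.2 in the other. Substrate was phosphoramidate (5-60 μM) or acyl adenylate (5-40 μM). Equal volumes were mixed at 25°C. Fluorescence used excitation at 280 nm and a 320 nm cutoff. The burst rate came from a single exponential plus linear term, and Kadenylyl from a nonlinear fit versus [S]. Six experiments were averaged.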

[2] = molecular target: T1, human histidine triad nucleotide binding protein 1 (hHint1); experiment: stopped-flow catalytic trapping with TpAd; type: biochemical
Summary of the method: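 Wild-type human Hint1, expressed in E. coli hinT-disrupted strain BB2 and purified on AMP-agarose, at 5 μM in one stopped-flow syringe. It was pre-incubated 10 min with the test compound (0-5000 μM) and then mixed with the tryptamine-releasing phosphoramidate substrate (40 μM). Indole fluorescence was read with excitation at 280 nm through a 320 nm cutoff filter. Test-compound absorbance was kept within 5%.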

[3] = molecular target: T1, human histidine triad nucleotide binding protein 1 (hHint1); experiment: tryptophan fluorescence titration
[4] = molecular target: T1, human histidine triad nucleotide binding protein 1 (hHint1); experiment: stopped-flow fluorescence, burst; type: biochemical; conditions: 20 mM HEPES, 1 mM MgCl2, pH 7.2, 25 °C; pre-steady state; remark: listed apart in the source
Summary of the method: as §1

T1 sequence (P49773 2-126): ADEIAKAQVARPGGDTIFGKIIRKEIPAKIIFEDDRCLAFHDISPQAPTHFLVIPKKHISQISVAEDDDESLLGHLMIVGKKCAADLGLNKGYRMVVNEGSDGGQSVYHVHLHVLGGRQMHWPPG

For `Nc1ncnc2c1ncn2[C@@H]1O[C@H](COP(=O)(O)OC(=O)CCc2c[nH]c3ccccc23)[C@@H](O)[C@H]1O` [AIPA], which “K^adenylyl” value [1] is on record?
The value was 5 ± 1 µM.

For `Nc1ncnc2c1ncn2[C@@H]1O[C@H](COP(=O)(O)O)[C@@H](O)[C@H]1O` [AMP], which Ki [2] is on record?
The Ki was roughly 200 µM.

What about the Kd [3] of the same compound?
The Kd was 200 µM.

With `Nc1ncnc2c1ncn2[C@@H]1O[C@H](COP(=O)(O)NCCc2c[nH]c3ccccc23)[C@@H](O)[C@H]1O` [TpAd] as the compound, how does the “K^adenylyl” value [4] read?
The value was 13 ± 2 µM.

Source: paper PMC3835729 (Biochemistry, 2013)
